# Assay results reported in PMC10267526 (The Journal of Biological Chemistry, 2023).
# How the values were obtained:
# [1] = target: T1, hTRPML1-nLuc (Homo sapiens, UniProt Q9GZU1); experiment: In-cell BRET competitive displacement of MRC087; assay type: binding
# Procedure, shortened: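 hTRPML1-nLuc HEK293T cells (2 × 10^5/100 μl, 48 h post-transfection) in Opti-MEM received tracer at 2.0 μM final and serially diluted test compound (final DMSO 1%). After 2 h incubation, nLuc substrate plus inhibitor was added and emissions read at 460/610 nm. BRET was normalised to probe-only and no-probe wells and fitted for EC50, then converted to KdA by Cheng–Prusoff using tracer Kd. n = 3–4/concentration, three independent experiments.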
# [2] = target: T1, hTRPML1-nLuc; experiment: In-cell BRET kinetics of competitive binding; details: for koff: read-out: koff of unlabeled compound
# Procedure, shortened: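 hTRPML1-nLuc HEK293T cells in Opti-MEM were given nLuc substrate plus inhibitor, shaken 5 min and read for a 1-min baseline. The reader then injected tracer (2.0 μM final) premixed with one of two concentrations of unlabeled compound, or DMSO vehicle; 60 μM reference antagonist defined nonspecific binding. Specific BRET versus time was fitted to the Motulsky–Mahan competitive kinetics model with tracer kon/koff obtained separately. n = 6/concentration, single experiment.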
# [3] = target: T2, GCaMP6f-hTRPML1 (Homo sapiens, UniProt Q9GZU1); experiment: GCaMP6f Ca2+ indicator channel activation assay; assay type: cell-based
# T2 sequence (Q9GZU1 whole entry): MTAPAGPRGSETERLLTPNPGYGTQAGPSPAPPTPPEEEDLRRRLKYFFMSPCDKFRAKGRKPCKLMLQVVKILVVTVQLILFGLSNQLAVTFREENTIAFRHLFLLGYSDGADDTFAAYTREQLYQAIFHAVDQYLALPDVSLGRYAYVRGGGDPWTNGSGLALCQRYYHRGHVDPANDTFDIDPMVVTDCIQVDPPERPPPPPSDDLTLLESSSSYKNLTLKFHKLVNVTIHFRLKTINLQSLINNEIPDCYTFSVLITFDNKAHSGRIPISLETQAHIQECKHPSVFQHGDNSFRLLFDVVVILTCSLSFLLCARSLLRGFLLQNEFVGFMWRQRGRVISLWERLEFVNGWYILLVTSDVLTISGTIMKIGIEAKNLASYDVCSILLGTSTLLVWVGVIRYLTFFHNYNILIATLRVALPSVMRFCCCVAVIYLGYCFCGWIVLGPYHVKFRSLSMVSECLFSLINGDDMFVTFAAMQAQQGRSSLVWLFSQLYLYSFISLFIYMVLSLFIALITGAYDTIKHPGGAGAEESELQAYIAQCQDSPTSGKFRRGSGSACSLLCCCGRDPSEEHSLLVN
# Procedure, shortened: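 HEK293T cells were transfected with GCaMP6f-hTRPML1 and seeded at 4 × 10^5 cells/100 μl in poly-D-lysine plates. After 24 h the medium was changed to phenol red-free DMEM, with a further 24 h growth. Plates were equilibrated 10 min at RT and 10 min at 25 °C, followed by a 1-min baseline read every 5 s. The 10× compound in Ca2+-free HEPES buffer was injected and reads continued 6 min (ex 480 ± 25, em 549–562 nm; final DMSO 0.5%). Baseline-normalised AUC was scaled to DMSO (0%) and reference agonist (100%), and EC50 was taken from a nonlinear fit. n = 6/concentration, three independent experiments.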
# [4] = tested on: hTRPML1; details: ref [11], [12], cited from earlier work
# [5] = target: T2, GCaMP6f-hTRPML1; experiment: GCaMP6f Ca2+ indicator channel assay; assay type: cell-based
# Procedure, shortened: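 GCaMP6f-hTRPML1-transfected HEK293T cells were preincubated 10 min at RT with test compound. After a 1-min baseline (reads every 5 s), reference agonist was injected at 25 μM final and fluorescence recorded a further 6 min (ex 480 ± 25, em 549–562 nm; 0.5% DMSO). Compounds were diluted in nominally Ca2+-free HEPES-buffered solution. Baseline-normalised AUC was scaled to DMSO and agonist controls, and IC50 was derived by nonlinear fit. n = 6/concentration, two independent experiments.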
# T1 sequence (Q9GZU1 whole entry): as above
Kd [1],Kd [2],residence time [2],koff [2],EC50 [3],kon ([2]; read-out: kon of unlabeled compound),IC50 [5],SMILES,EC50 ([4]; read-out: EC50 in previous studies),IC50 ([4]; read-out: IC50 in previous studies)
19.8 ± 1.8 µM,37.3 µM,1.5 min,0.0108 s⁻¹,13 ± 3.1 µM,,,"CC1CC(C)(C)N(C(=O)CN2C(=O)c3ccccc3C2=O)c2ccccc21 (stereo not shown) [compound 1, 2-(2-oxo-2-(2,2,4-trimethyl-3,4-dihydroquinolin-1(2H)-yl)ethyl)isoindoline-1,3-dione]",9.7 µM,
2.8 ± 1.2 µM,1 µM,1.5 min,0.0112 s⁻¹,,10700 M⁻¹ s⁻¹,2.8 ± 0.2 µM,"COc1ccccc1N1CCN(c2ccccc2NS(=O)(=O)c2ccccc2)CC1 [compound 8, N-(2-(4-(2-methoxyphenyl)piperazin-1-yl)phenyl)benzenesulfonamide]",,1.8 µM
